Assay results taken from ChEMBL document CHEMBL4765247, “Novel mouse GABA uptake inhibitors with enhanced inhibitory activity toward mGAT3/4 and their effect on pain threshold in mice” (Eur J Med Chem, 2020).

Assays:
[1] = molecular target: T1, Sodium- and chloride-dependent GABA transporter 1 (Mus musculus, UniProt P31648); assay: Inhibition of mouse GAT1 expressed in HEK293 cell line assessed as inhibition of [3H]GABA uptake measured after 35 mins by liquid scintillation method; format: cell-based
Procedure, shortened: (§1)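 Otherwise, the remaining uptake at 100 µM is reported as a percentage. Values without SEM come from a single triplicate experiment.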

[2] = molecular target: T1, Sodium- and chloride-dependent GABA transporter 1; assay: Displacement of [3H]NO711 from mouse GAT1 expressed in HEK293 cells measured after 40 mins of incubation by LC-ESI-MS-MS method; format: cell-based; conditions: in the assay text read “unlabelled NO711” for “[3H]NO711”
Procedure, shortened: (§2)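 Competitive MS Binding Assay for mGAT1 using NO-711 as a nonlabeled marker, quantified by LC–ESI–MS–MS. Compounds were screened at 100 µM. […] Otherwise, the percentage of remaining binding at 100 µM is given.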

GABA transporter 4 = molecular target: T2, GABA transporter 4 (Mus musculus, UniProt P31650); assay: Inhibition of mouse GAT4 expressed in HEK293 cell line assessed as inhibition of [3H]GABA uptake measured after 35 mins by liquid scintillation method; format: cell-based; procedure, shortened: as §1
T2 sequence (P31650 whole entry): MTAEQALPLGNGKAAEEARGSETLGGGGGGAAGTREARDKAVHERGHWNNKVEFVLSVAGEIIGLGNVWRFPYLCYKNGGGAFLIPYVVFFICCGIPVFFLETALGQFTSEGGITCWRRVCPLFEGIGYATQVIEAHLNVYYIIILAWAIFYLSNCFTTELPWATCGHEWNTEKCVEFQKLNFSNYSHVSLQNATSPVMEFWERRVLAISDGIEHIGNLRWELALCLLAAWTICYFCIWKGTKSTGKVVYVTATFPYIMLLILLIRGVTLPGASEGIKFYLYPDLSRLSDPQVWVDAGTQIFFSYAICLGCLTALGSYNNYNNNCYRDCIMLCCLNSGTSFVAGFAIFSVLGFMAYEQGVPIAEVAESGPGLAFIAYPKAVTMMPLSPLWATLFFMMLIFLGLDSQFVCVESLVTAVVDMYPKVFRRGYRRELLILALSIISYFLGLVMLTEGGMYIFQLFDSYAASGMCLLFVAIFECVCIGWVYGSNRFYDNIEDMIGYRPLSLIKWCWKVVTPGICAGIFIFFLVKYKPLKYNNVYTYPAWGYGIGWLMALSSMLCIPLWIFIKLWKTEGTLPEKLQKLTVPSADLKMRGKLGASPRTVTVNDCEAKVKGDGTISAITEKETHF

[3] = Lipophilicity, logP of the compound by UPLC-MS method; format: physicochemical; conditions: octanol/water
Procedure, shortened: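 LogP measured by UPLC on a BEH C18 column (2.1 × 100 mm, 1.7 µm, with C18 pre-column) coupled to an ESI tandem quadrupole MS. The method was calibrated with reference compounds of established logP values.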

[4] = molecular target: Sodium- and chloride-dependent GABA transporter 1 (Mus musculus) (UniProt P31648); assay: Displacement of [3H]NO711 from mouse GAT1 expressed in HEK293 cells at 100 uM measured after 40 mins of incubation by LC-ESI-MS-MS method; format: cell-based; conditions: in the assay text read “NO711” for “[3H]NO711”; procedure, shortened: as §2

Structure (SMILES) | IC50 [1] | Ki [2] | IC50 (GABA transporter 4) | logP ([3]; read-out: logP) | residual activity [4] | pIC50 (GABA transporter 4; hek293) | logP [3]
Cc1ccsc1C(=CCCN(C)C(CCN)C(=O)NCc1ccccc1Cl)c1sccc1C (configuration not stated) | 7.59 µM | 11.7 µM | 5.62 µM | 6.11 |  |  | 
Cc1ccsc1C(=CCCN(C)C(CCO)C(=O)NC(C)c1ccccc1)c1sccc1C (configuration not stated) | 30.2 µM |  | 13.8 µM | 6.1 | 68% |  | 
Cc1ccc(CNC(=O)C(CCN)N(C)CCC=C(c2sccc2C)c2sccc2C)cc1 (configuration not stated) | 11.5 µM | 18.2 µM | 6.92 µM | 6.61 |  |  | 
Cc1ccsc1C(=CCCN(C)C(CC(C)O)C(=O)NCc1ccccc1)c1sccc1C (racemic; form 1) [listing 1 of 2 here] | 13.2 µM |  | 3.89 µM | 5.64 |  |  | 
Cc1ccc(CNC(=O)C(CCO)N(C)CCC=C(c2sccc2C)c2sccc2C)cc1 (configuration not stated) | 12.9 µM |  | 7.08 µM | 6.2 | 58% |  | 
Cc1ccsc1C(=CCCN(C)C(CO)C(=O)NCc1ccc(C(F)(F)F)cc1)c1sccc1C (configuration not stated) | 13.5 µM |  | 17 µM |  | 92% |  | 
Cc1ccsc1C(=CCCN(C)C(CC(C)O)C(=O)NCc1ccc(Cl)cc1)c1sccc1C (stereo in doubt) |  |  | 28.8 µM | 5.99 |  |  | 
Cc1ccsc1C(=CCCN(C)C(CO)C(=O)NCc1ccccc1)c1sccc1C (configuration not stated) | 35.5 µM |  | 20.9 µM | 6.26 | 46% |  | 
Cc1ccc(CNC(=O)C(CC(C)O)N(C)CCC=C(c2sccc2C)c2sccc2C)cc1 (stereo in doubt) [listing 1 of 2 here] | 25.1 µM |  | 7.08 µM | 6.15 |  |  | 
Cc1ccsc1C(=CCCN(C)C1CCc2onc(O)c2C1)c1sccc1C (configuration not stated) | 7.08 µM |  | > 302 µM |  |  |  | 
Cc1ccsc1C(=CCCN(C)C(CC(C)O)C(=O)NCc1ccccc1)c1sccc1C (racemic; form 1) [listing 2 of 2 here] |  |  |  |  | 82% |  | 
Cc1ccsc1C(=CCCN(C)C(CC(C)O)C(=O)NCc1ccccc1Cl)c1sccc1C (racemic; form 2) |  |  |  |  |  | 5.02 | 5.67
NCC(O)C(=O)O (configuration not stated) | 2510 µM |  | 5.01 µM |  |  |  | 
Cc1ccsc1C(=CCCN(C)[C@H](CO)C(=O)NCc1ccc(Cl)cc1)c1sccc1C | 20.4 µM | 18.6 µM |  |  |  |  | 
Cc1ccsc1C(=CCCN(C)[C@H](CCO)C(=O)NCc1ccccc1Cl)c1sccc1C | 13.8 µM | 25.7 µM |  |  |  |  | 
Cc1ccsc1C(=CCCN(C)C(CC(C)O)C(=O)NCc1ccccc1Cl)c1sccc1C (racemic; form 1) |  |  | 9.55 µM | 5.95 |  |  | 
Cc1ccsc1C(=CCCN(C)C(CC(C)O)C(=O)NCc1ccc(Cl)cc1)c1sccc1C (mixture of isomers) [listing 1 of 2 here] |  |  |  |  | 91% |  | 
Cc1ccsc1C(=CCCN(C)C(CCO)C(=O)NCc1ccc(F)cc1F)c1sccc1C (configuration not stated) | 12.3 µM |  | 8.71 µM | 6.37 | 71% |  | 
Cc1ccc(CNC(=O)C(CC(C)O)N(C)CCC=C(c2sccc2C)c2sccc2C)cc1 (stereo in doubt) [listing 2 of 2 here] |  |  |  |  | 72% |  | 

Structure (SMILES) | IC50 [1] | Ki [2] | IC50 (GABA transporter 4) | logP ([3]; read-out: logP) | residual activity [4] | pIC50 (GABA transporter 4; hek293) | logP [3]
O=C(O)C1=CCCN(CCO/N=C/c2ccccc2-c2ccc(Cl)cc2Cl)C1 |  |  | 85.1 µM |  |  |  | 
Cc1ccsc1C(=CCCN(C)C(CC(C)O)C(=O)NCc1ccc(F)cc1)c1sccc1C (racemic; form 1) [listing 1 of 2 here] | 66.1 µM |  | 17.8 µM | 5.51 |  |  | 
Cc1ccsc1C(=CCCN(C)C(CCN)C(=O)NCc1ccccc1)c1sccc1C (configuration not stated) | 11.5 µM | 24.5 µM | 6.61 µM | 5.5 |  |  | 
Cc1ccsc1C(=CCCN(C)C(CCO)C(=O)NCc1ccccc1)c1sccc1C (configuration not stated) | 15.8 µM |  | 10.2 µM | 5.71 | 60% |  | 
Cc1ccc(CNC(=O)C(CC(C)O)N(C)CCC=C(c2sccc2C)c2sccc2C)cc1 (racemic) [listing 1 of 2 here] | 12.3 µM |  | 5.5 µM |  |  |  | 
Cc1ccsc1C(=CCCN(C)C(CCO)C(=O)NCc1ccc(F)cc1)c1sccc1C (configuration not stated) | 15.5 µM |  | 11 µM | 5.87 | 70% |  | 
Cc1ccsc1C(=CCCN(C)C(CC(C)O)C(=O)NCc1ccccc1)c1sccc1C (racemic; form 2) [listing 1 of 2 here] |  |  |  |  | 59% |  | 
Cc1ccsc1C(=CCCN(C)[C@@H](CO)C(=O)NCc1ccc(Cl)cc1)c1sccc1C |  | 87.1 µM |  |  |  |  | 
Cc1ccsc1C(=CCCN(C)C(CC(C)O)C(=O)NCc1ccc(F)cc1)c1sccc1C (racemic; form 2) [listing 1 of 2 here] |  |  |  |  | 70% |  | 
Cc1ccsc1C(=CCCN(C)C(CCN)C(=O)NCc1ccc(Cl)cc1)c1sccc1C (configuration not stated) | 9.33 µM | 20 µM | 8.13 µM | 5.85 |  |  | 
Cc1ccsc1C(=CCCN(C)C(CCN)C(=O)NCc1ccc(F)cc1)c1sccc1C (configuration not stated) | 11.7 µM | 21.9 µM | 7.59 µM | 6.45 |  |  | 
Cc1ccsc1C(=CCCN(C)C(CC(C)O)C(=O)NCc1ccccc1)c1sccc1C (racemic; form 2) [listing 2 of 2 here] | 23.4 µM |  | 18.6 µM |  |  |  | 6.22
Cc1ccsc1C(=CCCN(C)C(CCO)C(=O)NCc1ccc(Cl)cc1)c1sccc1C (configuration not stated) | 9.33 µM |  | 7.41 µM | 6.38 | 81% |  | 
CC(=O)NCCC(C(=O)NCc1ccccc1Cl)N(C)CCC=C(c1sccc1C)c1sccc1C (configuration not stated) | 8.71 µM |  | 6.17 µM | 6.46 | 68% |  | 
Cc1ccc(CNC(=O)C(CC(C)O)N(C)CCC=C(c2sccc2C)c2sccc2C)cc1 (racemic) [listing 2 of 2 here] |  |  |  |  | 79% |  | 
Cc1ccsc1C(=CCCN(C)C(CC(C)O)C(=O)NCc1ccc(F)cc1)c1sccc1C (racemic; form 2) [listing 2 of 2 here] | 85.1 µM |  | 29.5 µM |  |  |  | 
Cc1ccsc1C(=CCCN(C)C(CC(C)O)C(=O)NCc1ccc(Cl)cc1)c1sccc1C (mixture of isomers) [listing 2 of 2 here] | 57.5 µM |  | 13.2 µM |  |  |  | 6.77
Cc1ccsc1C(=CCCN(C)C(CC(C)O)C(=O)NCc1ccc(F)cc1)c1sccc1C (racemic; form 1) [listing 2 of 2 here] |  |  |  |  | 78% |  | 
